Measurements as given in ChEMBL document CHEMBL4627381, “Licochalcone A Selectively Resensitizes ABCG2-Overexpressing Multidrug-Resistant Cancer Cells to Chemotherapeutic Drugs” (J Nat Prod, 2020).

Key:
[1] = target: ATP-dependent translocase ABCB1 (Homo sapiens, UniProt P08183); assay: Reversal of human ABCB1-mediated multidrug resistance in HEK293/MDR19 cells assessed as fold change in colchicine IC50 at 1 uM after 72 hrs by CCK8 relative to colchicine IC50; format: cell-based
In short: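 Cells were seeded at 5000/well for 24 h, then given colchicine, etoposide, mitoxantrone or topotecan ± non-toxic modulator (0.5–3.0 μM) for 72 h, with DMSO up to 0.5%. IC50 came from fitted curves (mean ± SD, three experiments). Fold-reversal = IC50 without modulator ÷ IC50 with modulator.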

[2] = system: HEK293; assay: Effect on Colchicine-induced cytotoxicity against HEK293 cells assessed as fold change in colchicine IC50 at 1 uM after 72 hrs by CCK8 assay relative to colchicine IC50; format: cell-based; settings: human, hek293, 72 h
In short: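 Reversal assay in parental pcDNA-HEK293 and transfected HEK293 lines (ABCB1 for colchicine, ABCC1 for etoposide, ABCG2 for mitoxantrone/topotecan). Substrate drug series was given with or without nontoxic modulator (0.5, 1.0, 2.0 or 3.0 μM) for 72 h, with a CCK-8 read-out. Fold-reversal is substrate IC50 without modulator divided by IC50 with modulator. Three independent experiments.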

[3] = system: S1; assay: Induction of apoptosis in human S1 cells assessed as necrotic cells at 5 uM incubated for 48 hrs by annexin V/propidium iodide staining based flow cytometry (reference value: 0.2%); format: functional
[4] = system: S1; assay: Induction of apoptosis in human S1 cells assessed as late apoptotic cells at 5 uM incubated for 48 hrs by annexin V/propidium iodide staining based flow cytometry (reference value: 3.6%); format: functional
In short: (§1)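 S1 cells were exposed for 48 h to DMSO, 10 μM compound, 5 μM topotecan, or 5 μM topotecan plus 10 μM compound. They were then stained with 1.25 μg/mL annexin V–FITC and 0.1 mg/mL PI for 15 min at room temperature. 10000 cells per sample were analysed by flow cytometry; three independent experiments.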

[5] = system: S1; assay: Induction of apoptosis in human S1 cells assessed as early apoptotic cells at 5 uM incubated for 48 hrs by annexin V/propidium iodide staining based flow cytometry (reference value: 2%); format: functional; in short: as §1
[6] = system: S1; assay: Induction of apoptosis in human S1 cells assessed as viable cells at 5 uM incubated for 48 hrs by annexin V/propidium iodide staining based flow cytometry (reference value: 94.1%); format: functional; settings: S1, 48 h, read-out: Activity

ATP-dependent translocase ABCB1, sequence (P08183 whole entry): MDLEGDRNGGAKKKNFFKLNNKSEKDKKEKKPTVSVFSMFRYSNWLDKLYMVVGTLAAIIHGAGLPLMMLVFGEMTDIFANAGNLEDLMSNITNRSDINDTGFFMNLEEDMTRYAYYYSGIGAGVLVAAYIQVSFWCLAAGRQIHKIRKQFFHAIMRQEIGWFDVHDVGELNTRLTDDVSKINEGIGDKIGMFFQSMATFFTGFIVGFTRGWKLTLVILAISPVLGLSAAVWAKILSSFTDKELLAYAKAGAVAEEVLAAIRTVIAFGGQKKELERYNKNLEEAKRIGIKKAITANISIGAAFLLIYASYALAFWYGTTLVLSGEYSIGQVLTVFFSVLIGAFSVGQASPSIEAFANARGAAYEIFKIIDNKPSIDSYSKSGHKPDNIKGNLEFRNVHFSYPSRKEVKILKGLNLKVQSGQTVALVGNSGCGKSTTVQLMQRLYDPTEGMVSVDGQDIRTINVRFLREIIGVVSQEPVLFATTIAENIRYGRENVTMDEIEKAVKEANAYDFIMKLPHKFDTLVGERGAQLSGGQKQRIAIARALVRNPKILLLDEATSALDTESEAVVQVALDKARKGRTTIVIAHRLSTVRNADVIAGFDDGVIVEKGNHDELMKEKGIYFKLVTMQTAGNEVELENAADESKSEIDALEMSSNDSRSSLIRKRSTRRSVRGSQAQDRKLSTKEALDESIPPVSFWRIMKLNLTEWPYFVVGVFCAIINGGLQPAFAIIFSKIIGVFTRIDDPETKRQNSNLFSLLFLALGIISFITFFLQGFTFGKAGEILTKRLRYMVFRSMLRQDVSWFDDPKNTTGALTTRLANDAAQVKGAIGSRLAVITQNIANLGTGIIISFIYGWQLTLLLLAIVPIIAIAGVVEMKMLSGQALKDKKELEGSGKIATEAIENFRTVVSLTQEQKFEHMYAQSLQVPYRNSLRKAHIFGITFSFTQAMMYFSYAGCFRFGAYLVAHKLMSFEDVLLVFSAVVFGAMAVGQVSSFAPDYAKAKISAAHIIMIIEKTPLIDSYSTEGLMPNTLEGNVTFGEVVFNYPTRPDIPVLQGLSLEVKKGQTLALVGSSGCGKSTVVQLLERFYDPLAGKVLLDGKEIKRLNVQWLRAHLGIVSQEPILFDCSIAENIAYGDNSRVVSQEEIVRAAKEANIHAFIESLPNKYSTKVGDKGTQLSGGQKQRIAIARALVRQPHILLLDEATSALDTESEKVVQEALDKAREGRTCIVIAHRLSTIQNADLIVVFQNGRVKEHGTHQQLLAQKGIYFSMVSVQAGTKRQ

Compound | fold change (FC) [1] | fold change (FC) [2] | Activity [3] [%] | Activity [4] [%] | Activity [5] [%] | viability at 5 µM [6] [%]
COc1cc2c(cc1OC)CN(CCc1ccc(NC(=O)c3cc(OC)c(OC)cc3NC(=O)c3cnc4ccccc4c3)cc1)CC2 | 12.5 | 1.1 |  |  |  | 
CC[C@@]1(O)C(=O)OCc2c1cc1n(c2=O)Cc2cc3c(CN(C)C)c(O)ccc3nc2-1 [TOPOTECAN] |  |  | 3.5 | 22.7 | 31.2 | 42.7
